Laboratory results from ChEMBL document CHEMBL3244428, “Synthesis and antifungal properties of certain 7-alkylaminopyrazolo[1,5-a]pyrimidines” (J Med Chem, 1977).
Values after ≈ are worked out from the molar mass of the structure shown. Active and inactive are the calls of the source. The calls are words filed in the database; no cut-off is given here.

What was measured:
[1] = test system: Trichophyton mentagrophytes; assay: Fungicidal activity against Trichophyton mentagrophytes clinical isolate after 48 hrs by broth dilution method; type: functional
Summary of the method: (§1)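 Broth dilution in chemically defined medium, with serial dilutions spanning 0.32 to 0.005 µmol/ml. Dermatophyte plates were read after 48 h at 30 °C.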

[2] = test system: Trichophyton mentagrophytes; assay: Fungistatic activity against Trichophyton mentagrophytes clinical isolate after 48 hrs by broth dilution method; type: functional; summary of the method: as §1
[3] = test system: Trichophyton mentagrophytes; assay: Antifungal activity against Trichophyton mentagrophytes infected in guinea pig assessed as cure rate of dermal infection at nonirritating dose administered topically bid started on day 3 post infection continued for 8 days measured every other day through day 14 relative to vehicle-treated control; type: functional, organism-based
Summary of the method: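 Guinea pig T. mentagrophytes skin infection model, treated topically. Compounds were given at non-irritating concentrations, either as a w/v solution in propylene glycol (20%), 70% sorbitol (3%) and ethanol (78%) or in a petrolatum ointment. Treated animals were compared with infected, vehicle-only controls.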

Cavia porcellus [4] = assay: Toxicity in guinea pig assessed as skin irritation administered topically bid measured on day 6; type: organism-based; conditions: in vivo, topical_or_ocular
Summary of the method: (§2)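 Intact or abraded skin of uninfected guinea pigs was treated topically with 1.0% w/v compound. The vehicle was either a solution of propylene glycol (20%), 70% sorbitol (3%) and ethanol (78%) or a petrolatum ointment. Skin was scored for erythema and scaling up to day 6, against vehicle-treated controls.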

Cavia porcellus [5] = assay: Toxicity in guinea pig skin assessed as scaling administered topically bid measured on day 6; type: organism-based; conditions: in vivo, topical_or_ocular; summary of the method: as §2
Cavia porcellus [6] = assay: Toxicity in guinea pig skin assessed as erythema administered topically bid measured on day 6; type: organism-based; conditions: in vivo, topical_or_ocular; summary of the method: as §2
[7] = Trichophyton mentagrophytes, 48 h, read-out: MIC

CCCCCCCCNc1c(C)c(Cl)nc2ccnn12
MLC [1]: >0.32 µmol/mL | MIC [2, 7]: > 320 µM

Cc1cc(NCC(=O)O)n2nccc2n1
MLC [1]: >0.32 µmol/mL | MIC [2, 7]: > 320 µM

CCCCCCCCCCNc1cc(Cl)nc2ccnn12
MLC [1]: >0.32 µmol/mL | MIC [2, 7]: > 320 µM

CCCCCCCCNc1cc(C)nc2c(C(=O)OCC)cnn12
MLC [1]: >0.32 µmol/mL | MIC [2, 7]: 320 µM (≈ 106 µg/mL)

CCCCCCCC/C=C/CCCCCCCCNc1cc(C)nc2c(Br)cnn12
MLC [1]: 0.02 µmol/mL (≈ 9.55 µg/mL) | MIC [2, 7]: 10 µM (≈ 4.78 µg/mL) | Activity [3]: Active

CCCCCCCCNc1cc(C)nc2ccnn12 [listing 1 of 2 here]
Activity [3]: inactive

CCCCCCCCSc1cc(C)nc2ccnn12
MLC [1]: 0.16 µmol/mL (≈ 44.4 µg/mL) | MIC [2, 7]: 20 µM (≈ 5.55 µg/mL) | Activity (Cavia porcellus [4]): Toxic

CCCCCCCCNc1c(C)c(C)nc2ccnn12
MLC [1]: >0.32 µmol/mL | MIC [2, 7]: 10 µM (≈ 2.74 µg/mL)

CCCCCCCCNc1cc(C)nc2ccnn12.Cl
MLC [1]: 0.16 µmol/mL | MIC [2]: 20 µM | Activity (Cavia porcellus [5]): Toxic | Activity (Cavia porcellus [6]): Toxic

CCCCCCCCNc1ccnc2ccnn12.Cl
MLC [1]: 0.08 µmol/mL | MIC [2, 7]: 10 µM | Activity (Cavia porcellus [5]): Toxic | Activity (Cavia porcellus [6]): Toxic | Activity [3]: inactive

Cc1cc(NCCCN2CCOCC2)n2nccc2n1.Cl
MLC [1]: 0.32 µmol/mL | MIC [2, 7]: > 320 µM

CCCCCCCCNc1cc(C)nc2ccnn12 [listing 2 of 2 here]
MLC [1]: 0.16 µmol/mL (≈ 41.7 µg/mL) | MIC [2, 7]: 20 µM (≈ 5.21 µg/mL) | Activity (Cavia porcellus [5]): Toxic | Activity (Cavia porcellus [6]): Toxic

Cc1cc(N2CCCCC2)n2nccc2n1
MLC [1]: >0.32 µmol/mL | MIC [2, 7]: > 320 µM

CCCCCCCCNc1cc(Cl)nc2ccnn12
MLC [1]: 0.32 µmol/mL (≈ 89.9 µg/mL) | MIC [2, 7]: 20 µM (≈ 5.62 µg/mL)

CCN(CC)c1cc(C)nc2ccnn12
MLC [1]: >0.32 µmol/mL | MIC [2, 7]: > 320 µM

CCCCCCCCNc1cc(C(C)C)nc2ccnn12
MLC [1]: >0.32 µmol/mL | MIC [2, 7]: 20 µM (≈ 5.77 µg/mL)

Cc1cc(NCc2ccc(Cl)cc2Cl)n2nccc2n1
MLC [1]: >0.32 µmol/mL | MIC [2, 7]: 40 µM (≈ 12.3 µg/mL)

CCCCCCCC/C=C/CCCCCCCCNc1cc(C)nc2ccnn12
MLC [1]: 0.01 µmol/mL (≈ 3.99 µg/mL) | MIC [2, 7]: 5 µM (≈ 1.99 µg/mL) | Activity (Cavia porcellus [5]): Toxic | Activity (Cavia porcellus [6]): Toxic | Activity [3]: inactive

CCCCCCCNc1cc(C)nc2ccnn12
MLC [1]: 0.32 µmol/mL (≈ 78.8 µg/mL) | MIC [2, 7]: 40 µM (≈ 9.85 µg/mL)

CCCCCCCCNc1cc(C(=O)OCC)nc2ccnn12
MLC [1]: >0.32 µmol/mL | MIC [2, 7]: 320 µM (≈ 102 µg/mL)

CCCCCCCCCCNc1cc(C)nc2ccnn12
MLC [1]: >0.32 µmol/mL | MIC [2, 7]: 40 µM (≈ 11.5 µg/mL)

CCCNc1cc(C)nc2c(Br)cnn12
MLC [1]: 0.32 µmol/mL (≈ 86.1 µg/mL) | MIC [2, 7]: 80 µM (≈ 21.5 µg/mL)

CCCCCCNc1cc(C)nc2ccnn12
MLC [1]: 0.32 µmol/mL (≈ 74.3 µg/mL) | MIC [2, 7]: 40 µM (≈ 9.29 µg/mL)
